Test [1] concerns Rattus norvegicus. Description: Anticonvulsant activity in Wistar albino rat assessed as time spent on tonic flexion phase at 75 mg/kg by MES test (RVb = 3.12 +/- 0.31 sec). It is filed as functional. In short, it runs like this: (§1)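 Maximal electroshock (MES) convulsion model in rats. Duration in seconds of the flexion, extensor, clonus and stupor phases was recorded, along with recovery or death. The vehicle control was 1% w/w gum acacia and phenytoin was the reference. Data are mean ± SEM, with P < 0.05 taken as significant.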

The subject of test [2] is Rattus norvegicus. Description: Anticonvulsant activity in Wistar albino rat assessed as time spent on tonic extensor phase at 75 mg/kg by MES test (RVb = 11 +/- 0.57 sec). The test is classed as functional. In a few lines:
as §1

The subject of test [3] is Rattus norvegicus. Description: Anticonvulsant activity in Wistar albino rat assessed as time spent on clonic convulsions phase at 75 mg/kg by MES test (RVb = 16.80 +/-2.50 sec). It is filed as functional. In a few lines: as §1
Test [4] has as its system Rattus norvegicus. Description: Anticonvulsant activity in Wistar albino rat assessed as time spent on stupor phase at 75 mg/kg by MES test (RVb = 218.33 +/- 5.80 sec). It is filed as functional. In a few lines:
as §1

Test [5] concerns Rattus norvegicus. Kind of test: Anticonvulsant activity in Wistar albino rat assessed as time spent on tonic flexion phase at 70 mg/kg by MES test (RVb = 3.12 +/- 0.31 sec). The test is classed as functional. In short, it runs like this:
as §1

Test [6] relates to Rattus norvegicus. Description: Anticonvulsant activity in Wistar albino rat assessed as time spent on tonic extensor phase at 70 mg/kg by MES test (RVb = 11 +/- 0.57 sec). The test is classed as functional. In a few lines:
as §1

The test system of test [7] is Rattus norvegicus. Kind of test: Anticonvulsant activity in Wistar albino rat assessed as time spent on clonic convulsions phase at 70 mg/kg by MES test (RVb = 16.80 +/- 2.50 sec). The test is classed as functional. In short, it runs like this: as §1
For test [8], the system named is Rattus norvegicus. Kind of test: Anticonvulsant activity in Wistar albino rat assessed as time spent on stupor phase at 70 mg/kg by MES test (RVb = 218.33 +/- 5.80 sec). It is filed as functional. In a few lines:
as §1

The subject of test [9] is Rattus norvegicus. Description: Antidiabetic activity in Wistar albino rat assessed as reduction of blood glucose level administered qd for 9 days by glucose oxidation method (RVb = […] +/- […] mg/dl). It is filed as functional.
For test [10], the system named is Rattus norvegicus. Description: Antidiabetic activity in Wistar albino rat assessed as reduction of fasting blood glucose level administered qd for 9 days by oral glucose tolerance test (RVb = 83.33 +/- 1.54 mg/dl). It is filed as functional.
Test [11] concerns Rattus norvegicus. Kind of test: Antidiabetic activity in Wistar albino rat assessed as reduction of blood glucose level administered qd for 9 days measured after 30 mins last post dose by oral glucose tolerance test (RVb = 183.2 +/- 3.68 mg/dl). It is filed as functional.
Test [12] concerns Rattus norvegicus. Kind of test: Antidiabetic activity in Wistar albino rat assessed as reduction of blood glucose level administered qd for 9 days measured after 90 mins last post dose by oral glucose tolerance test (RVb = 135.7 +/- 2.9 mg/dl). It is filed as functional.
Test [13] has as its system Rattus norvegicus. Description: Anticonvulsant activity in Wistar albino rat assessed as time spent on tonic flexion phase at 85 mg/kg by MES test (RVb = 3.12 +/- 0.31 sec). It is filed as functional. In a few lines:
as §1

Test [14] concerns Rattus norvegicus. Kind of test: Anticonvulsant activity in Wistar albino rat assessed as time spent on tonic extensor phase at 85 mg/kg by MES test (RVb = 11 +/- 0.57 sec). It is filed as functional. In a few lines:
as §1

Test [15] relates to Rattus norvegicus. Kind of test: Anticonvulsant activity in Wistar albino rat assessed as time spent on clonic convulsions phase at 85 mg/kg by MES test (RVb = 16.80 +/- 2.50 sec). It is filed as functional. In a few lines:
as §1

In test [16] the test system is Rattus norvegicus. Kind of test: Anticonvulsant activity in Wistar albino rat assessed as time spent on stupor phase at 85 mg/kg by MES test (RVb = 218.33 +/- 5.80 sec). It is filed as functional. In a few lines:
as §1

The test system of another test is Nucleic Acid. Kind of test: Induction of Escherichia coli DNA cleavage at 25 mg after 2 hrs using ethidium bromide staining by agarose gel electrophoresis methos. It is filed as nucleic-acid assay. In a few lines:
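Genomic DNA came from E. coli grown 24 h at 37 °C in nutrient broth. It was extracted by SDS/EDTA lysis, phenol then chloroform–isoamyl alcohol, and ethanol precipitation, and dissolved in TAE. Samples were incubated with the DNA 2 h at 37 °C, mixed 1:1 with bromophenol blue, and run on agarose in TAE at 50 V alongside a DNA marker. Gels were ethidium bromide stained 10–15 min and cleavage judged visually.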

In test [17] the test system is Rattus norvegicus. Kind of test: Anticonvulsant activity in Wistar albino rat assessed as time spent on tonic flexion phase at 60 mg/kg by MES test (RVb = 3.12 +/- 0.31 sec). It is filed as functional. In a few lines:
as §1

In test [18] the test system is Rattus norvegicus. Kind of test: Anticonvulsant activity in Wistar albino rat assessed as time spent on tonic extensor phase at 60 mg/kg by MES test (RVb = 11 +/- 0.57 sec). The test is classed as functional. In short, it runs like this:
as §1

In test [19] the test system is Rattus norvegicus. Description: Anticonvulsant activity in Wistar albino rat assessed as time spent on clonic convulsions phase at 60 mg/kg by MES test (RVb = 16.80 +/- 2.50 sec). It is filed as functional. In a few lines: as §1
Test [20] relates to Rattus norvegicus. Description: Anticonvulsant activity in Wistar albino rat assessed as time spent on stupor phase at 60 mg/kg by MES test (RVb = 218.33 +/- 5.80 sec). The test is classed as functional. In short, it runs like this:
as §1

Test [21] deals with Rattus norvegicus. Kind of test: Anticonvulsant activity in Wistar albino rat assessed as time spent on tonic flexion phase at 65 mg/kg by MES test (RVb = 3.12 +/- 0.31 sec). The test is classed as functional. In a few lines: as §1
Test [22] relates to Rattus norvegicus. Description: Anticonvulsant activity in Wistar albino rat assessed as time spent on tonic extensor phase at 65 mg/kg by MES test (RVb = 11 +/- 0.57 sec). The test is classed as functional. In short, it runs like this: as §1
Test [23] deals with Rattus norvegicus. Kind of test: Anticonvulsant activity in Wistar albino rat assessed as time spent on clonic convulsions phase at 65 mg/kg by MES test (RVb = 16.80 +/- 2.50 sec). The test is classed as functional. In short, it runs like this: as §1
Test [24] has as its system Rattus norvegicus. Kind of test: Anticonvulsant activity in Wistar albino rat assessed as time spent on stupor phase at 65 mg/kg by MES test (RVb = 218.33 +/- 5.80 sec). The test is classed as functional. In a few lines:
as §1

Our source for the Time and Activity values is ChEMBL document CHEMBL1157848, “Derivatives of benzimidazole pharmacophore: synthesis, anticonvulsant, antidiabetic and DNA cleavage studies” (2010).

Activity calls are given as the source filed them. The calls are words filed in the database; no cut-off is given here.

Consider `COc1ccc(C2SCC(=O)N2NC(=O)CSc2nc3ccccc3[nH]2)cc1` (configuration not stated), for which the Time in the test on Rattus norvegicus [1] is recorded as 3.02 s; in the test on Rattus norvegicus [2], 9.5 s; with Rattus norvegicus [3] it was 12.62 s; in the test with Rattus norvegicus [4] it was 208 s.

In the case of `Cc1ccc(C2SCC(=O)N2NC(=O)CSc2nc3ccccc3[nH]2)cc1` (configuration not stated), the Time with Rattus norvegicus [5] came to 3.12 s; in the test on Rattus norvegicus [6], 11 s; in the test on Rattus norvegicus [7], 14.62 s; with Rattus norvegicus [8], 207.3 s.

For the molecule `Clc1ccc(-c2nnc(CSc3nc4ccccc4[nH]3)o2)cc1`, the Activity amounted to 386.7 mg/dL in the test on Rattus norvegicus [9], 74.83 mg/dL in the test with Rattus norvegicus [10], 173.2 mg/dL in the test with Rattus norvegicus [11] and 120 mg/dL in the test with Rattus norvegicus [12].

As to `O=C(CSc1nc2ccccc2[nH]1)NN1C(=O)CSC1c1ccccc1O` (configuration not stated), the Time with Rattus norvegicus [13] is listed as 3.14 s; in the test on Rattus norvegicus [14] it was 4.33 s; in the test on Rattus norvegicus [15] it was 15.62 s; in the test with Rattus norvegicus [16], 209.3 s. In addition, in the test on Nucleic Acid, the result was Active.

With `Nc1ccc(C2SCC(=O)N2NC(=O)CSc2nc3ccccc3[nH]2)cc1` (configuration not stated), the Time was 3.15 s in the test on Rattus norvegicus [17], 5.66 s in the test on Rattus norvegicus [18], 15.4 s with Rattus norvegicus [19] and 210.5 s in the test with Rattus norvegicus [20].

For `c1ccc(-c2nnc(CSc3nc4ccccc4[nH]3)o2)cc1`, the Activity with Rattus norvegicus [9] is 337.2 mg/dL; in the test on Rattus norvegicus [10], 76.33 mg/dL; in the test on Rattus norvegicus [11], 180.2 mg/dL; in the test on Rattus norvegicus [12], 107.7 mg/dL. Further, the result in the test on Nucleic Acid was inactive.

Turning to `O=[N+]([O-])c1ccc(-c2nnc(CSc3nc4ccccc4[nH]3)o2)c(Cl)c1`, the Activity in the test on Rattus norvegicus [9] worked out at 187.7 mg/dL; in the test with Rattus norvegicus [10] it was 77.17 mg/dL; in the test with Rattus norvegicus [11], 155.3 mg/dL; with Rattus norvegicus [12], 121.7 mg/dL.

Regarding `c1cncc(-c2nnc(CSc3nc4ccccc4[nH]3)o2)c1`, the Activity in the test on Rattus norvegicus [9] was 343.3 mg/dL; in the test with Rattus norvegicus [10], 81.34 mg/dL; in the test on Rattus norvegicus [11] it was 181.8 mg/dL; in the test with Rattus norvegicus [12] it was 122.8 mg/dL.

With `O=C(CSc1nc2ccccc2[nH]1)NN1C(=O)CSC1c1ccco1` (configuration not stated), the Time with Rattus norvegicus [21] is 4.2 s; with Rattus norvegicus [22], 5.3 s; in the test on Rattus norvegicus [23], 1 s; in the test with Rattus norvegicus [24], 208.6 s.

With `Nc1ccc(-c2nnc(CSc3nc4ccccc4[nH]3)o2)cc1`, the Activity is 335.5 mg/dL in the test on Rattus norvegicus [9], 80.85 mg/dL with Rattus norvegicus [10], 155.5 mg/dL in the test on Rattus norvegicus [11] and 106.5 mg/dL in the test with Rattus norvegicus [12].
